Experimental findings from ChEMBL document CHEMBL1134545, “Design, synthesis, DNA binding, and biological evaluation of water-soluble hybrid molecules containing two pyrazole analogues of the alkylating cyclopropylpyrroloindole (CPI) subunit of the antitumor agent CC-1065 and polypyrrole minor groove binders” (J Med Chem, 2001) are described below.

In one test the test system is CCRF-CEM. Kind of test: In vitro antitumor activity against Human T-lymphoblast (CEM) cell lines. Type of test: functional, cell-based. The method, boiled down: (§1)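 Cells seeded at 250 000-300 000 cells/mL and exposed to a range of compound concentrations. Incubation for 2-3 days at 37 °C, followed by Coulter counter cell counts. IC50 is the concentration that lowers cell number by 50%. Reported as mean ± SE from dose-response curves of at least three independent experiments.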

The next test concerns MOLT-4. Kind of test: In vitro antitumor activity against Human T-lymphoblast (Molt/4) cell lines. Type of test: functional, cell-based. The method, boiled down: as §1
Another test has as its system FM3A. Kind of test: In vitro antitumor activity against Murine mammary carcinoma (FM3A) cell lines. Type of test: functional, cell-based. The following applies: Mus musculus. The method, boiled down:
as §1

In the next test the test system is Daudi. The test can be described thus: In vitro antitumor activity against Human B-lymphoblast (Daudi) cell lines. Type of test: functional, cell-based. The gist of the method:
as §1

Test [1] deals with L1210. The test can be described thus: In vitro antitumor activity against Murine leukemia (L1210) cell lines. The note with it: Mus musculus. It is filed as functional, cell-based. The gist of the method:
as §1

Test [2] has as its system E6SM. The test can be described thus: Antiviral activity against herpes simplex virus-1 KOS (HSV-1) in E6SM cell cultures. It is filed as functional. The following applies: Homo sapiens. The method, boiled down:
(§2)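 Confluent E6SM cells, grown in MEM with 10% inactivated FCS, 2 mM L-glutamine and 0.3% NaHCO3, inoculated with 100 CCID50 per well. After 1 or 2 h, residual virus removed. Cells then incubated in MEM with 2% FCS and varying compound concentrations for 3 days. MIC is the concentration reducing virus-induced cytopathicity by 50% versus untreated control, read when control CPE complete.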

Test [3] concerns E6SM. The test can be described thus: Antiviral activity against […] in E6SM cell cultures. Type of test: functional. The following applies: Homo sapiens. The gist of the method: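 E6SM cells grown in MEM with 10% inactivated FCS, 2 mM L-glutamine and 0.3% NaHCO3, infected, then treated with varying compound concentrations. MIC is the concentration reducing virus-induced cytopathogenicity by 50%, recorded once CPE reached completion in untreated infected controls.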

In test [4] the test system is E6SM. The test can be described thus: Antiviral activity against herpes simplex virus-2 G (HSV-2) in E6SM cell cultures. The note with it: Homo sapiens. Type of test: functional. The gist of the method:
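Confluent E6SM cells (MEM, 10% inactivated FCS) were infected with HSV-2 strain G at 100 CCID50 per well. After 1 or 2 h, residual virus was removed and the cells were incubated in MEM with 2% FCS and varying compound concentrations. MIC is the concentration reducing cytopathicity by 50%, recorded when control infected cultures reached full CPE (3 days).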

In test [5] the test system is E6SM. Kind of test: Antiviral activity against herpes simplex virus-1 TK-KOS ACV (HSV-1) in E6SM cell cultures. It is filed as functional. The following applies: Homo sapiens. The method, boiled down: as §2
The subject of test [6] is E6SM. Kind of test: Minimum cytotoxic concentration required to cause a microscopically detectable alteration of normal cell morphology. It is filed as functional. The note with it: Homo sapiens. The method, boiled down:
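E6SM cell cultures exposed to compound for the same duration as the antiviral assays. Cells examined under a microscope. MCC is the lowest concentration causing detectable alteration of normal cell morphology.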

Test [7] concerns E6SM. Kind of test: Antiviral activity against herpes simplex virus-1 TK-VMW 1837 (HSV-1) in E6SM cell cultures. Type of test: functional. The note with it: Homo sapiens. The method, boiled down: as §2
Test [8] concerns L1210. Kind of test: Cytotoxicity against L1210 leukemia cells. It is filed as functional, cell-based. The note with it: Mus musculus. The gist of the method:
as §1

For test [9], the system named is E6SM. Kind of test: Antiviral activity against Vaccinia virus in E6SM cell cultures. The note with it: Homo sapiens. Type of test: functional. The gist of the method: as §2

≈ marks a conversion by molar mass, not a printed value. Where only a bound is given, the exact number is not on record here.

What is called IC50 is the concentration at which inhibition is half-maximal. Low readings indicate inhibition by little substance, high ones a need for much substance. For the compound `Cc1n[nH]c2c(O)cc3c(c12)C(CCl)CN3C(=O)c1cc(C(=O)Nc2cc(C(=O)Nc3cc(C(=O)NCCC(=N)N)n(C)c3)n(C)c2)n(C)n1` (stereo not given), the IC50 is 39 nM in the test on CCRF-CEM; 45 nM in the test with MOLT-4; 190 nM in the test on FM3A; 22 nM with Daudi; 19 nM in the test with L1210 [1].

Consider `Nc1nc2c(ncn2COCCO)c(=O)[nH]1` [ACYCLOVIR], for which the MIC is 0.077 µg/mL (≈ 0.342 µM) in the test with E6SM [2]; greater than 400 µg/mL in the test on E6SM [3]; 0.077 µg/mL (≈ 0.342 µM) in the test on E6SM [4]; 48 µg/mL (≈ 213 µM) with E6SM [5]; 0.384 µg/mL (≈ 1.71 µM) with E6SM [7]. Besides, the MCC in the test with E6SM [6] is greater than 400 µg/mL.

`CC(C)(C)OC(=O)N1CC(CCl)c2c1cc(O)c1c2cnn1Cc1ccccc1` (stereo not given): the IC50 in the test on CCRF-CEM is 6720 nM; in the test with MOLT-4, 8550 nM; in the test on FM3A it was 18300 nM; in the test on Daudi it was 7520 nM; in the test with L1210 [1], 2710 nM.

Regarding `Cc1nn(Cc2ccccc2)c2c1C13CC1CN(C(=O)OC(C)(C)C)C3=CC2=O` (racemic), in the test with L1210 [8], half-maximal inhibition (IC50) was put at 3060 nM.

As to `Cn1cc(NC(=O)c2cc(NC(=O)c3cc(C(=O)N4CC(CCl)c5c4cc(O)c4c5cnn4Cc4ccccc4)nn3C)cn2C)cc1C(=O)NCCC(=N)N` (stereo not given), the IC50 in the test with CCRF-CEM was 210 nM; in the test on MOLT-4 it was 160 nM; with FM3A, 5600 nM; with Daudi, 38 nM; in the test with L1210 [1] it was 600 nM.

As to `O=c1[nH]c(=O)n([C@H]2C[C@H](O)[C@@H](CO)O2)cc1/C=C/Br` [BRIVUDINE], the MIC was 0.015 µg/mL (≈ 0.045 µM) in the test with E6SM [2]; greater than 400 µg/mL against E6SM [3]; 240 µg/mL (≈ 720 µM) in the test on E6SM [4]; 240 µg/mL (≈ 720 µM) in the test on E6SM [5]; 0.077 µg/mL (≈ 0.231 µM) in the test with E6SM [9]; 0.128 µg/mL (≈ 0.384 µM) in the test with E6SM [7]. In the test with E6SM [6], this compound displayed an MCC greater than 400 µg/mL.

With `Cn1cc(NC(=O)c2cc(NC(=O)c3cc(NC(=O)c4cc(C(=O)N5CC(CCl)c6c5cc(O)c5c6cnn5Cc5ccccc5)nn4C)cn3C)cn2C)cc1C(=O)NCCC(=N)N` (stereo not given), the IC50 in the test on CCRF-CEM turned out to be 400 nM; in the test with MOLT-4, 310 nM; with FM3A, 19300 nM; in the test with Daudi, 100 nM; in the test with L1210 [1], 400 nM.

With `Cn1cc(NC(=O)c2cc(C(=O)N3CC(CCl)c4c3cc(O)c3c4cnn3Cc3ccccc3)nn2C)cc1C(=O)NCCC(=N)N` (stereo not given), the IC50 with CCRF-CEM was 70 nM; in the test with MOLT-4, 130 nM; in the test on FM3A, 4000 nM; in the test on Daudi it was 11 nM; with L1210 [1] it was 240 nM.

In the case of `Nc1nc2c(ncn2COC(CO)CO)c(=O)[nH]1` [GANCICLOVIR], the MIC in the test on E6SM [2] is 0.004 µg/mL (≈ 0.0157 µM); against E6SM [3] it was greater than 100 µg/mL; in the test with E6SM [4], 0.004 µg/mL (≈ 0.0157 µM); with E6SM [5] it was 1.92 µg/mL (≈ 7.52 µM); in the test with E6SM [7], 0.019 µg/mL (≈ 0.0744 µM). The MCC in the test on E6SM [6] is greater than 100 µg/mL.

Take `NC(=O)c1ncn([C@@H]2O[C@H](CO)[C@@H](O)[C@H]2O)n1` [RIBAVIRIN]: the MIC amounted to 240 µg/mL (≈ 983 µM) against E6SM [2]; 48 µg/mL (≈ 197 µM) in the test on E6SM [3]; 48 µg/mL (≈ 197 µM) in the test on E6SM [4]; 240 µg/mL (≈ 983 µM) in the test with E6SM [5]; 16 µg/mL (≈ 65.5 µM) against E6SM [9]; 240 µg/mL (≈ 983 µM) with E6SM [7]. The compound also showed an MCC in the test with E6SM [6] greater than 400 µg/mL.

In the case of `Cc1n[nH]c2c(O)cc3c(c12)C(CCl)CN3C(=O)OC(C)(C)C` (stereo not given), the IC50 in the test with CCRF-CEM worked out at 1260 nM; in the test with MOLT-4, 1740 nM; in the test with FM3A, 1400 nM; with Daudi, 680 nM; in the test with L1210 [1], 520 nM. The MIC with E6SM [2], against E6SM [3], against E6SM [4], in the test on E6SM [5] and with E6SM [7] was greater than 1.6 µg/mL each time. The compound further gave an MCC in the test on E6SM [6] of 8 µg/mL.

In the case of `Cc1n[nH]c2c(O)cc3c(c12)C(CCl)CN3C(=O)c1cc(C(=O)Nc2cc(C(=O)NCCC(=N)N)n(C)c2)n(C)n1` (stereo not given), the IC50 in the test on CCRF-CEM is 230 nM; in the test on MOLT-4, 340 nM; with FM3A, 1600 nM; in the test on Daudi it was 150 nM; in the test with L1210 [1], 58 nM.

For the compound `Cc1n[nH]c2c(O)cc3c(c12)C(CCl)CN3C(=O)c1cc(C(=O)Nc2cc(C(=O)Nc3cc(C(=O)Nc4cc(C(=O)NCCC(=N)N)n(C)c4)n(C)c3)n(C)c2)n(C)n1.Cl` (stereo not given), the IC50 in the test on CCRF-CEM came to 71 nM; in the test on MOLT-4, 17 nM; with FM3A it was 31 nM; in the test on Daudi, 8.8 nM; in the test on L1210 [1] it was 7.4 nM. In addition, the MIC against E6SM [2] was greater than 0.16 µg/mL; against E6SM [3] it was greater than 0.16 µg/mL; in the test on E6SM [4] it was 0.16 µg/mL; against E6SM [5], greater than 0.16 µg/mL; against E6SM [9] it was 0.019 µg/mL; against E6SM [7], greater than 0.16 µg/mL. This compound also displayed an MCC in the test on E6SM [6] of 0.8 µg/mL.
